Experimental data published in ChEMBL document CHEMBL4007382 (Eur J Med Chem, 2017).
pIC50: −log10 of the molar value.

Experiments:
[1] = tested on: Mus musculus; assay: Cardiotoxicity in Kunming mouse assessed as change in heart rate at 20 mg/kg, ip measured after 4 mins by electrocardiogram (reference value: -13.79 +/- 13.4); assay type: toxicity, organism-based; settings: in vivo
[2] = tested on: Mus musculus; assay: Cardiotoxicity in Kunming mouse assessed as change in heart rate at 20 mg/kg, ip measured after 11 mins by electrocardiogram (reference value: -35.4 +/- 11.4); assay type: toxicity, organism-based; settings: in vivo
[3] = tested on: Mus musculus; assay: Cardiotoxicity in Kunming mouse assessed as change in heart rate at 20 mg/kg, ip measured after 3 mins by electrocardiogram (reference value: -14.4 +/- 19.94); assay type: toxicity, organism-based; settings: in vivo, 0.05 h
[4] = tested on: Mus musculus; assay: Cardiotoxicity in Kunming mouse assessed as change in heart rate at 20 mg/kg, ip measured after 12 mins by electrocardiogram (reference value: -40.39 +/- 20.17); assay type: toxicity, organism-based; settings: in vivo, 0.2 h
[5] = tested on: Mus musculus; assay: Cardiotoxicity in Kunming mouse assessed as change in heart rate at 20 mg/kg, ip measured after 22 mins by electrocardiogram (reference value: -41.94 +/- 12.51); assay type: toxicity, organism-based; settings: in vivo
[6] = target: T1, Cholinesterase (Homo sapiens, UniProt P06276); assay: Inhibition of human plasma BuChE using S-butyrylthiocholine iodide as substrate preincubated for 60 mins followed by substrate addition measured after 5 mins by Ellman's method
Summary of the method: (§1)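 Source was plasma from heparinised blood of one healthy donor, centrifuged at 1000 × g for 20 min at 25°C, stored at -80°C and diluted 150X. Ellman assay at pH 8 and 37°C with 60 min preincubation and seven inhibitor concentrations in water, 5×10^-8 to 5×10^-10 M. Triplicates.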

[7] = tested on: Mus musculus; assay: Cardiotoxicity in Kunming mouse assessed as change in heart rate at 20 mg/kg, ip measured after 30 mins by electrocardiogram (reference value: -43.78 +/- 22.71); assay type: toxicity, organism-based; settings: in vivo, 0.5 h
[8] = tested on: Mus musculus; assay: Cardiotoxicity in Kunming mouse assessed as change in heart rate at 20 mg/kg, ip measured after 14 mins by electrocardiogram (reference value: -38.12 +/- 19.53); assay type: toxicity, organism-based; settings: in vivo
[9] = tested on: Mus musculus; assay: Cardiotoxicity in Kunming mouse assessed as change in heart rate at 20 mg/kg, ip measured after 6 mins by electrocardiogram (reference value: -19.47 +/- 22.55); assay type: toxicity, organism-based; settings: in vivo, 0.1 h
[10] = tested on: Mus musculus; assay: Cardiotoxicity in Kunming mouse assessed as change in heart rate at 20 mg/kg, ip measured after 1 mins by electrocardiogram (reference value: -4.04 +/- 7.52); assay type: toxicity, organism-based; settings: in vivo
[11] = tested on: Mus musculus; assay: Cardiotoxicity in Kunming mouse assessed as change in heart rate at 20 mg/kg, ip measured after 36 mins by electrocardiogram (reference value: -32.32 +/- 25.52); assay type: toxicity, organism-based; settings: in vivo, 0.6 h
[12] = tested on: Mus musculus; assay: Cardiotoxicity in Kunming mouse assessed as change in heart rate at 20 mg/kg, ip measured after 28 mins by electrocardiogram (reference value: -49.06 +/- 20.71); assay type: toxicity, organism-based; settings: in vivo
[13] = tested on: Mus musculus; assay: Cardiotoxicity in Kunming mouse assessed as change in heart rate at 20 mg/kg, ip measured after 8 mins by electrocardiogram (reference value: -27.98 +/- 16.02); assay type: toxicity, organism-based; settings: in vivo
[14] = target: Acetylcholinesterase (Homo sapiens, UniProt P22303); assay: Inhibition of human blood AChE using acetylthiocholine as substrate
[15] = target: T1, Cholinesterase; assay: Inhibition of human blood BuChE using butyrylthiocholine as substrate; summary of the method: as §1

T1 sequence (P06276 whole entry): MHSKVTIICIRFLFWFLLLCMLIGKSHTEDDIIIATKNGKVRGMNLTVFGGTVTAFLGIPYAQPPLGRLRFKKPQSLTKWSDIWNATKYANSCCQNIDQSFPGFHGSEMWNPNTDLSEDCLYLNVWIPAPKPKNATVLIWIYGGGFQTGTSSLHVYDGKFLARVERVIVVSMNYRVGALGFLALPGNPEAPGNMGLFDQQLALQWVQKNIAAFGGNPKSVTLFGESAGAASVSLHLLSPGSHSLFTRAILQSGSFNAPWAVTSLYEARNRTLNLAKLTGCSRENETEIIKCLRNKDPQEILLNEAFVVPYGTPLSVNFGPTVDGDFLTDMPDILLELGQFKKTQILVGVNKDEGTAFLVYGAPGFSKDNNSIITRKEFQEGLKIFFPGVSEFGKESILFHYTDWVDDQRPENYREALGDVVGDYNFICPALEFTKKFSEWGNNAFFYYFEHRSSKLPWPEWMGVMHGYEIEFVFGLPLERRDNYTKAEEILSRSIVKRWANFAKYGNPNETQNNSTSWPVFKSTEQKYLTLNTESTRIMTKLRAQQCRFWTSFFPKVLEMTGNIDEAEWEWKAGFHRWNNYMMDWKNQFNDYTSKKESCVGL
Sequence of Acetylcholinesterase (P22303 whole entry): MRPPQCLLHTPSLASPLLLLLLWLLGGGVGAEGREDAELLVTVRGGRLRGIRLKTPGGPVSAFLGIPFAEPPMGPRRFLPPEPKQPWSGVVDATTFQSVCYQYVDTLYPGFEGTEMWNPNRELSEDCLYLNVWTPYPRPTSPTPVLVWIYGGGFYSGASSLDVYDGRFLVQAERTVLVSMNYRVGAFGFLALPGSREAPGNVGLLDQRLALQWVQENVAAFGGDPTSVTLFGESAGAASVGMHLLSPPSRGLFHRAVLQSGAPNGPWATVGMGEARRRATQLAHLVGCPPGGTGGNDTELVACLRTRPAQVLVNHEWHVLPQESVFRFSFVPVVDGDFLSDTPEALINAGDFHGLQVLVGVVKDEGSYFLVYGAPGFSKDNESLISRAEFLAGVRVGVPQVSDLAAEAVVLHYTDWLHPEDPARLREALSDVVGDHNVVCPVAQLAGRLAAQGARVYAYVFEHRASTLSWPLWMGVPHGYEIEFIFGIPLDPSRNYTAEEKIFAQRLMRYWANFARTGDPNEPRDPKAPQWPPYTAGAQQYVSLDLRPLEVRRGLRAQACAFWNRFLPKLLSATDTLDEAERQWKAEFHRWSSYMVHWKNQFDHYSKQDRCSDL

| SMILES | Activity [1] [bpm] | Activity [2] [bpm] | Activity [3] [bpm] | Activity [4] [bpm] | Activity [5] [bpm] | pIC50 [6] | Activity [7] [bpm] | Activity [8] [bpm] | Activity [9] [bpm] | Activity [10] [bpm] | Activity [11] [bpm] | Activity [12] [bpm] | Activity [13] [bpm] | pIC50 [14] | pIC50 [15] |
| --- | --- | --- | --- | --- | --- | --- | --- | --- | --- | --- | --- | --- | --- | --- | --- |
| CCC(C)(C)NCC(O)c1cc(OC(=O)N(C)C)cc(OC(=O)N(C)C)c1.Cl (stereo unspecified) | -26.67 | -42.6 | -22.65 | -46.97 | -41.75 | 8.14 | -36.5 | -51.28 | -31.29 | -18.58 | -36.32 | -37.58 | -32.94 | – | – |
| CCN(C)C(=O)Oc1cc(OC(=O)N(C)CC)cc(C(O)CNC(C)(C)CC)c1.Cl (stereo unspecified) | 2.55 | -8.17 | 0.93 | -4.45 | 0.05 | 8.15 | -1.5 | -4.15 | -1.48 | -0.1 | -25.47 | -7.52 | -4.23 | – | – |
| CN(C)C(=O)Oc1cc(OC(=O)N(C)C)cc(C(O)CNC(C)(C)C)c1 (stereo unspecified) [BAMBUTEROL] | 3.77 | 5.19 | 2.1 | 15.49 | 48.65 | 8.37 | -20.41 | 39.93 | 16.63 | -2.81 | -26.54 | -15.03 | 9.76 | 4.52 | 8.52 |
